Published values gathered from unrelated publications.
Lines come from different studies, so protocols differ. Values after ≈ are worked out from the molar mass of the structure shown.
Organism: Staphylococcus aureus

| SMILES | test | test system | setting | quantity | result |
| --- | --- | --- | --- | --- | --- |
| COC(=O)c1cc(-c2cccc(NC(=O)Nc3ccc(F)cc3)c2)on1 | microbial growth, broth dilution | ATCC29213 | – | MIC | > 64 µg/mL |
| O[C@]12C=C(c3nccc4c3[nH]c3ccccc34)[C@@H]3CCN(CCCC/C=C\CC1)C[C@@]31C[C@@H]3/C=C\CCCCN3[C@H]12 | microbial growth | MRSA | drug-resistant strain | IC50 | 0.7 µg/mL (≈ 1.28 µM) |
| CCOc1cc(-c2nc3ccccc3[nH]2)ccc1O | microbial growth, broth dilution | ATCC43300 MRSA | drug-resistant strain | MIC | 256 µg/mL (≈ 1010 µM) |
| COC(=O)c1cc(-c2cccc(NC(=O)Nc3ccc(OC)cc3)c2)on1 | microbial growth, broth dilution | ATCC29213 | – | MIC | > 64 µg/mL |
| O=C(O)c1cn(C2CC2)c2cc(N3CCNCC3)c(F)cc2c1=O | microbial growth | ATCC29213 | – | IC50 | 0.13 µg/mL (≈ 0.392 µM) |
| COC(=O)c1cc(-c2cccc(NC(=S)Nc3ccccc3)c2)on1 | microbial growth, broth dilution | ATCC29213 | – | MIC | > 64 µg/mL |
| C=CCn1c(-c2ccc(Cl)c(Cl)c2)nc2ccccc21 | microbial growth, broth dilution | ATCC43300 MRSA | drug-resistant strain | MIC | 64 µg/mL (≈ 211 µM) |
| O=C(O)c1cn(C2CC2)c2cc(N3CCNCC3)c(F)cc2c1=O | microbial killing | – | – | MBC | 19 µM |
| COC(=O)c1cc(-c2cccc(NC(=O)Nc3ccc(Cl)c(C(F)(F)F)c3)c2)on1 | microbial growth, broth dilution | ATCC29213 | – | MIC | > 64 µg/mL |
| O=C(O)c1cn(C2CC2)c2cc(N3CCNCC3)c(F)cc2c1=O | microbial growth, broth dilution | ATCC43300 MRSA | drug-resistant strain | MIC | 16 µg/mL (≈ 48.3 µM) |
| COC(=O)c1cc(-c2cccc(NC(=S)Nc3ccc(F)cc3F)c2)on1 | microbial growth, broth dilution | ATCC29213 | – | MIC | > 64 µg/mL |
| CN[C@H](CC(C)C)C(=O)N[C@H]1C(=O)N[C@@H](CC(N)=O)C(=O)N[C@H]2C(=O)N[C@H]3C(=O)N[C@H](C(=O)N[C@H](C(=O)O)c4cc(O)cc(O)c4-c4cc3ccc4O)[C@H](O)c3ccc(c(Cl)c3)Oc3cc2cc(c3O[C@@H]2O[C@H](CO)[C@@H](O)[C@H](O)[C@H]2O[C@H]2C[C@](C)(N)[C@H](O)[C@H](C)O2)Oc2ccc(cc2Cl)[C@H]1O | microbial killing, broth dilution | NRS107 | – | MBC | 1 µM |
| CC1(C)CC[C@]2(C(=O)O)CC[C@]3(C)C(=CC[C@@H]4[C@@]5(C)CC[C@H](O)C(C)(C)[C@@H]5CC[C@]43C)[C@@H]2C1 | microbial growth | USA400 | – | MIC | 256 µg/mL (≈ 561 µM) |
| COC(=O)c1cc(-c2cccc(NC(=O)Nc3ccccc3F)c2)on1 | microbial growth, broth dilution | ATCC29213 | – | MIC | > 64 µg/mL |
| O=[N+]([O-])c1ccc(-c2nc3ccccc3[nH]2)cc1 | microbial growth, broth dilution | ATCC43300 MRSA | drug-resistant strain | MIC | 256 µg/mL (≈ 1070 µM) |
| Cc1c(NN=C(C#N)C2=NC(=O)CS2)c(=O)n(-c2ccccc2)n1C | microbial killing, broth dilution | – | – | MBC | 1 µg/mL |
| CSc1ccc(-c2nc3ccc(C)cc3[nH]2)cc1 | microbial growth, broth dilution | ATCC43300 MRSA | drug-resistant strain | MIC | 32 µg/mL (≈ 126 µM) |
| CC1(c2ccccc2O)Nn2c(nc(-c3ccc(Cl)cc3)c(C#N)c2=O)N1C(Cc1c[nH]c2ccccc12)C(=O)O (centres unmarked) | microbial killing | – | drug-resistant strain | MBC | 100 µg/mL |
| Cc1ccc2nc(-c3ccco3)n(Cc3ccccc3)c2c1 | microbial growth, broth dilution | ATCC43300 MRSA | drug-resistant strain | MIC | 128 µg/mL (≈ 444 µM) |
| COc1ccccc1Nc1cccc2nccnc12 | microbial growth | RN4220 | – | EC50 | 20 µM |
